Source: ChEMBL document CHEMBL1177807, “Structure-based optimization of potent PDK1 inhibitors” (Bioorg Med Chem Lett, 2010)
Activity calls are given as the source filed them. The rule behind the calls is not given here.

Columns and labels:
[1] = biological target: Cyclin-dependent kinase 2 (Homo sapiens, UniProt P24941); assay: Inhibition of CDK2
[2] = biological target: T1, 3-phosphoinositide-dependent protein kinase 1 (Homo sapiens) (UniProt O15530); assay: (§1) Inhibition of PDK1
T1 sequence (whole entry): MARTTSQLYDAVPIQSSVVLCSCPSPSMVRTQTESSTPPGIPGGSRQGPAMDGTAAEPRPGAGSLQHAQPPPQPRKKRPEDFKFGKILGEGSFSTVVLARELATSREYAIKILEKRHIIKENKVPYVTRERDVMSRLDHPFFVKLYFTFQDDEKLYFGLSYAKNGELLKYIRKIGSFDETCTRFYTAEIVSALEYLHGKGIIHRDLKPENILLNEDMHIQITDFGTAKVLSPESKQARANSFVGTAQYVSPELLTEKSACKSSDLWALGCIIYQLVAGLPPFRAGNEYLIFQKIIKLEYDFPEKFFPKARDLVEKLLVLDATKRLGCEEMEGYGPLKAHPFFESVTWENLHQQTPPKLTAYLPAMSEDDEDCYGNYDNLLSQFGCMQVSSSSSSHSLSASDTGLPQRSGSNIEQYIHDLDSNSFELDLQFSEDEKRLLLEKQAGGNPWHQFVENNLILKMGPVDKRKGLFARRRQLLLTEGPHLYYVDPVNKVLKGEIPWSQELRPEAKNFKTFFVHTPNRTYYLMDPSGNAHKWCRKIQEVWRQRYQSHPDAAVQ

[3] = system: A2780; assay: Cytotoxicity against human A2780 cells after 72 hrs by Cell titer-glo assay; format: functional
In short: (§2)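 A2780 cells were grown in RPMI-1640 and MCF7 cells in MEM, each with heat-inactivated 10% fetal calf serum. Cells were seeded at 2500–5000 cells/well, treated with compound after 24 h, and incubated 72 h at 37 °C under 5% CO₂. Lysed-well ATP content, read by thermostable firefly luciferase, measured viable cells. IC₅₀ came from percent growth versus untreated control.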

[4] = system: MCF7; assay: Cytotoxicity against human MCF7 cells after 72 hrs by Cell titer-glo assay; format: functional; in short: as §2
[5] = biological target: T2, 3-phosphoinositide-dependent protein kinase 1 (Homo sapiens, UniProt O15530); assay: as §1
T2 sequence (O15530 whole entry): T1 sequence (whole entry)

[6] = biological target: T3, Aurora kinase A (Homo sapiens) (UniProt O14965); assay: Inhibition of aurora A at 40 nM
T3 sequence (whole entry): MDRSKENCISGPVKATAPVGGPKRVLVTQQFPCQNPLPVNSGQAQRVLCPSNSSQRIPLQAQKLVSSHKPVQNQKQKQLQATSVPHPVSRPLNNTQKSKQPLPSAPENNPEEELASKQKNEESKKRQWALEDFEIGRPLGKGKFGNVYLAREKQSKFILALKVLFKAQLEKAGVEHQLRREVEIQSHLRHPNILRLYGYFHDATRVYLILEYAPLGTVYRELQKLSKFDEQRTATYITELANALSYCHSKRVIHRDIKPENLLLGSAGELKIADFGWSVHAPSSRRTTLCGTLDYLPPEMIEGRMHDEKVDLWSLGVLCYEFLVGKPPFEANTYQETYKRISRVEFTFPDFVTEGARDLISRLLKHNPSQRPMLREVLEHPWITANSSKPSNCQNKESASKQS

[7] = biological target: Aurora kinase B (Homo sapiens) (UniProt Q96GD4); assay: Inhibition of aurora B at 100 nM
Sequence of Aurora kinase B (Homo sapiens) (Q96GD4 whole entry): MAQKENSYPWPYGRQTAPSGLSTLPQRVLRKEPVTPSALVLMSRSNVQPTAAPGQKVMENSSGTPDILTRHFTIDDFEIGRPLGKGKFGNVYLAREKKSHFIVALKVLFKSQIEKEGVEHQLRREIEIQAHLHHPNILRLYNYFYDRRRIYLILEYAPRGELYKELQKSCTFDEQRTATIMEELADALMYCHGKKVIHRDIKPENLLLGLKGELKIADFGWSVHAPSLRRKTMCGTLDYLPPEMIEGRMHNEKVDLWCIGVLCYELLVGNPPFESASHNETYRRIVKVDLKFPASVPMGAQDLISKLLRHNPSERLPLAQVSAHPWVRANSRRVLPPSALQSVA

| IC50 [1] [nM] | IC50 [2] [nM] | IC50 [5] [nM] | inhibition [6] | inhibition [7] | Structure (SMILES) | Activity [3] [µM] | Activity [4] [µM] |
| --- | --- | --- | --- | --- | --- | --- | --- |
| 319 | 713 | – | – | – | Cc1cc(CNC(=O)c2nn(C)c3c2CCc2cnc(Nc4ccc(N5CCN(C)CC5)cc4)nc2-3)ccn1 | 0.17 | 4.91 |
| 12 | – | – | – | – | NC(=O)c1nn(CC2CCNCC2)c2c1CCc1cnc(Nc3ccccc3)nc1-2 | 0.51 | 1.36 |
| 1 | – | 36 | – | – | NCCCn1nc(C(N)=O)c2c1-c1nc(Nc3ccccc3)ncc1CC2 | 0.12 | 0.14 |
| 10 | – | 2740 | – | – | NC(=O)Cn1nc(C(N)=O)c2c1-c1nc(Nc3ccccc3)ncc1CC2 | 2.71 | 6 |
| 500 | – | 85 | Active | Active | Cc1cc(CNC(=O)c2nn(CCCN)c3c2CCc2cnc(Nc4cccc(CC(=O)N(C)C)c4)nc2-3)ccn1 [NERVIANO] | 5.9 | >10 |
